Holding throughout (type): functional
The subject of test [1] is Acinetobacter baumannii. The test is described as follows: Potentiation of Clarithromycin antibacterial activity against Acinetobacter baumannii AB3560 assessed as clarithromycin MIC at 10 uM incubated for 16 hrs by broth microdilution method.
Test [2] relates to Acinetobacter baumannii. In words: Potentiation of Azithromycin antibacterial activity against Acinetobacter baumannii AB5075 assessed as azithromycin MIC at 2.5 uM incubated for 16 hrs by broth microdilution method. A general note: In broth dilution the organism is exposed to a series of concentrations in liquid medium.
In test [3] the test system is Acinetobacter baumannii. The test is described as follows: Antibacterial activity against Acinetobacter baumannii AB5075 assessed as reduction in bacterial growth incubated for 16 hrs by broth microdilution method.
Test [4] concerns Acinetobacter baumannii. In words: Potentiation of Clarithromycin antibacterial activity against Acinetobacter baumannii AB5075 assessed as fold reduction in clarithromycin MIC at 30 uM incubated for 16 hrs by broth microdilution method. A digest of the protocol:
(§1)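 Checkerboard-style potentiation by broth microdilution. 6 h day cultures in CAMHB diluted to 5×10^5 CFU/mL. Adjuvant added from 10 mM DMSO stock at fixed concentration throughout. […] Controls: antibiotic alone, adjuvant alone, media only. Incubated stationary at 37 °C for 16 h. MIC is lowest concentration with no visible growth; fold reduction taken against the antibiotic-alone lane.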

Test [5] deals with Acinetobacter baumannii. The test is described as follows: Potentiation of rifampicin antibacterial activity against Acinetobacter baumannii AB5075 assessed as rifampicin MIC at 10 uM incubated for 16 hrs by broth microdilution method.
Test [6] deals with Acinetobacter baumannii. In words: Potentiation of rifampicin antibacterial activity against Acinetobacter baumannii AB5075 assessed as rifampicin MIC at 30 uM incubated for 16 hrs by broth microdilution method.
Test [7] concerns Acinetobacter baumannii. In words: Potentiation of Clarithromycin antibacterial activity against Acinetobacter baumannii AB5075 assessed as clarithromycin MIC at 1.5 uM incubated for 16 hrs by broth microdilution method. The method in brief: as §1
Test [8] has as its system Acinetobacter baumannii. In words: Potentiation of Clarithromycin antibacterial activity against Acinetobacter baumannii AB5075 assessed as clarithromycin MIC at 5 uM incubated for 16 hrs by broth microdilution method.
In test [9] the test system is Acinetobacter baumannii. In words: Potentiation of Clarithromycin antibacterial activity against Acinetobacter baumannii AB5075 assessed as fold reduction in clarithromycin MIC at 7.5 uM incubated for 16 hrs by broth microdilution method. The method in brief:
as §1

The test system of test [10] is Acinetobacter baumannii. In words: Potentiation of Clarithromycin antibacterial activity against Acinetobacter baumannii AB4498 assessed as clarithromycin MIC at 10 uM incubated for 16 hrs by broth microdilution method.
Test [11] concerns Acinetobacter baumannii. In words: Potentiation of rifampicin antibacterial activity against Acinetobacter baumannii AB5075 assessed as fold reduction in rifampicin MIC at 10 uM incubated for 16 hrs by broth microdilution method.
Test [12] relates to Klebsiella pneumoniae. In words: Potentiation of Clarithromycin antibacterial activity against Klebsiella pneumoniae ATCC BAA-2146 assessed as clarithromycin MIC at 10 uM incubated for 16 hrs by broth microdilution method.
The next test relates to Pseudomonas aeruginosa. The test is described as follows: Antibacterial activity against Pseudomonas aeruginosa PAO1 assessed as inhibition of bacterial growth incubated for 16 hrs by broth microdilution method. The method in brief:
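Standalone MIC by broth microdilution. 6 h day cultures in cation-adjusted Mueller-Hinton broth (CAMHB) diluted to 5×10^5 CFU/mL. Compound added from 10 mM DMSO stock to 200 μM (highest concentration), then twofold serial dilution. Incubated stationary at 37 °C for 16 h. OD600 read; MIC is lowest concentration with <10% growth versus positive control.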

For test [13], the system named is Acinetobacter baumannii. The test is described as follows: Potentiation of Clarithromycin antibacterial activity against Acinetobacter baumannii AB967 assessed as clarithromycin MIC at 10 uM incubated for 16 hrs by broth microdilution method.
Test [14] relates to Acinetobacter baumannii. In words: Potentiation of erythromycin antibacterial activity against Acinetobacter baumannii AB5075 assessed as erythromycin MIC at 2.5 uM incubated for 16 hrs by broth microdilution method.
The subject of test [15] is Klebsiella pneumoniae. In words: Potentiation of Clarithromycin antibacterial activity against Klebsiella pneumoniae ATCC BAA-2146 assessed as clarithromycin MIC at 7.5 uM incubated for 16 hrs by broth microdilution method.
The test system of the next test is Escherichia coli. The test is described as follows: Antibacterial activity against Escherichia coli ATCC 25922 assessed as inhibition of bacterial growth incubated for 16 hrs by broth microdilution method. A digest of the protocol:
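Standalone MIC by broth microdilution. 6 h day cultures in cation-adjusted Mueller-Hinton broth (CAMHB) diluted to 5×10^5 CFU/mL. Compound added from 10 mM DMSO stock to 200 μM (highest concentration), then twofold serial dilution. Incubated stationary at 37 °C for 16 h.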

Test [16] deals with Acinetobacter baumannii. In words: Potentiation of Azithromycin antibacterial activity against Acinetobacter baumannii AB5075 assessed as azithromycin MIC at 10 uM incubated for 16 hrs by broth microdilution method.

In general, MIC refers to the lowest concentration found to suppress growth. With `Cl.Cl.Nc1nc(-c2ccc(NC(=O)Nc3cccc(-c4c[nH]c(N)n4)c3F)cc2F)c[nH]1`, the MIC is ≤ 0.062 µg/mL in the test with Acinetobacter baumannii [1]; 32 µg/mL with Acinetobacter baumannii [2]; > 200 µM in the test on Acinetobacter baumannii [3]; 0.007 µg/mL in the test on Acinetobacter baumannii [5]; 0.001 µg/mL in the test with Acinetobacter baumannii [6]; 2 µg/mL in the test with Acinetobacter baumannii [7]. Besides, the MIC with Acinetobacter baumannii [8] is ≤ 0.062 µg/mL; in the test with Acinetobacter baumannii [10], ≤ 0.062 µg/mL; in the test on Klebsiella pneumoniae [12] it was 2 µg/mL; in the test with Pseudomonas aeruginosa it was 256 µM; in the test with Acinetobacter baumannii [13], ≤ 0.062 µg/mL; in the test with Acinetobacter baumannii [14] it was 32 µg/mL. The MIC in the test on Klebsiella pneumoniae [15] was determined as 16 µg/mL; in the test on Escherichia coli, 12.5 µM; with Acinetobacter baumannii [16], 0.125 µg/mL. For the same compound, the “fold change (FC)” value is reported as “>=512” in the test on Acinetobacter baumannii [4], “>=512” with Acinetobacter baumannii [9] and 32 in the test with Acinetobacter baumannii [11].

Source of the values: ChEMBL document CHEMBL5360562 (Eur J Med Chem, 2023).
